Laboratory results from ChEMBL document CHEMBL4311940, “Design, Synthesis, and Biological Evaluation of 4-Methyl Quinazoline Derivatives as Anticancer Agents Simultaneously Targeting Phosphoinositide 3-Kinases and Histone Deacetylases” (J Med Chem, 2019).
Activity calls are given as the source filed them. No cut-off for these calls is given here.

What was measured:
Mus musculus [1] = assay: In vivo inhibition of PI3K/HDAC in tumor of human HCT116 cells xenografted in athymic nude BALB/c mouse assessed as reduction in phosphorylated Ki67 expression by DAB staining based immunohistochemistry method; type: functional, organism-based
Summary of the method: (§1)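 HCT116 xenograft tumors from treated and vehicle mice stained immunohistochemically for Ki67, acetyl-H3 and p-AKT(S473) (200×); integrated optical density quantified; mean ± SEM, n = 5−7, one-way ANOVA versus vehicle.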

[2] = target: Dual specificity tyrosine-phosphorylation-regulated kinase 1B (Homo sapiens) (UniProt Q9Y463); assay: Binding affinity to wild-type human full length DYRK1B (M1 to S629 residues) expressed in bacterial expression system assessed as residual binding level at 1 uM by Kinomescan method relative to control
Summary of the method: (§2)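 Kinomescan binding screen at 1 μM across 97 kinases.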

Mus musculus [3] = assay: In vivo inhibition of HDAC in tumor of human HCT116 cells xenografted in athymic nude BALB/c mouse assessed as increase in acetylated histone-H3 expression by DAB staining based immunohistochemistry method; type: functional, organism-based; summary of the method: as §1
Homo sapiens [4] = organism: Homo sapiens; assay: Inhibition of HDAC/PI3K in human HCT116 cells assessed as increase in cleaved PARP level at 0.5 to 5 uM after 16 hrs by Western blot analysis; type: cell-based
Summary of the method: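 Immunoblot of HCT116 lysates (RIPA). 40 μg protein per lane on 10−12% SDS-PAGE, transferred to nitrocellulose, blocked 0.5 h in 5% milk/TBST. Primary antibodies 1:1000 overnight at 4 °C, secondary 1:1000 for 1 h, bands visualized by enhanced ECL.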

[5] = Toxicity in athymic nude BALB/c mouse xenografted with human HGC27 cells assessed as reduction in body weight at 30 mpk, ip measured 2 times every week relative to control; type: organism-based; set-up: scale not given: the % may be the effect or the level left; conditions: in vivo, 30 mg/kg
Mus musculus [6] = assay: In vivo inhibition of PI3K in tumor of human HCT116 cells xenografted in athymic nude BALB/c mouse assessed as reduction in phosphorylated AKT expression at S473 residue by DAB staining based immunohistochemistry method; type: functional, organism-based; summary of the method: as §1
HGC-27 = assay: Antitumor activity against human HGC27 cells xenografted in athymic nude BALB/c mouse assessed as tumor growth inhibition at 30 mpk, ip measured 2 times every week; type: functional; conditions: HGC-27, ip, read-out: TGI
Summary of the method: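 HGC-27 xenograft: 2 × 10^6 cells in 0.2 mL saline s.c. right flank of female BALB/c-nu/nu mice (6–8 weeks); randomized at 100–200 mm3. Oral dosing in 0.5% cmc with Tween 80, intraperitoneal in saline; vehicle given orally daily.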

[7] = target: Phosphatidylinositol 4,5-bisphosphate 3-kinase catalytic subunit gamma isoform (Homo sapiens, UniProt P48736); assay: Binding affinity to wild-type human partial length PIK3CG (S144 to A1102 residues) expressed in mammalian expression system assessed as residual binding level at 1 uM by Kinomescan method relative to control; summary of the method: as §2
[8] = Drug metabolism in rat bile assessed as glucuronide metabolite formation at 0.74 mg/kg, iv after 1 hr by LC/MS/MS analysis; type: ADME, organism-based; conditions: in vivo
Homo sapiens [9] = organism: Homo sapiens; assay: Selectivity ratio, ratio of IC50 for recombinant human PIK3CB to recombinant human His-tagged PIK3CD/PIK3R1 expressed in baculovirus expression system
[10] = target: Histone deacetylase (Homo sapiens) (UniProt Q13547+O15379+Q9UBN7+Q92769+Q9UQL6+Q8WUI4+Q9BY41+Q96DB2+P56524+Q9UKV0+Q969S8); assay: Inhibition of HDAC in human HCT116 cells assessed as increase in acetylated p53 levels after 16 hrs by Western blot analysis; type: cell-based
Summary of the method: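 HCT116 cells lysed in RIPA after washes in cold PBS. 40 μg protein run on 10−12% SDS-PAGE and transferred to nitrocellulose. Membrane blocked in 5% milk/TBST for 0.5 h, primary antibodies 1:1000 overnight at 4 °C, secondary 1:1000 for 1 h, ECL detection.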

Sequence of Dual specificity tyrosine-phosphorylation-regulated kinase 1B (Homo sapiens) (Q9Y463 whole entry, looked up, the tested form may be a part): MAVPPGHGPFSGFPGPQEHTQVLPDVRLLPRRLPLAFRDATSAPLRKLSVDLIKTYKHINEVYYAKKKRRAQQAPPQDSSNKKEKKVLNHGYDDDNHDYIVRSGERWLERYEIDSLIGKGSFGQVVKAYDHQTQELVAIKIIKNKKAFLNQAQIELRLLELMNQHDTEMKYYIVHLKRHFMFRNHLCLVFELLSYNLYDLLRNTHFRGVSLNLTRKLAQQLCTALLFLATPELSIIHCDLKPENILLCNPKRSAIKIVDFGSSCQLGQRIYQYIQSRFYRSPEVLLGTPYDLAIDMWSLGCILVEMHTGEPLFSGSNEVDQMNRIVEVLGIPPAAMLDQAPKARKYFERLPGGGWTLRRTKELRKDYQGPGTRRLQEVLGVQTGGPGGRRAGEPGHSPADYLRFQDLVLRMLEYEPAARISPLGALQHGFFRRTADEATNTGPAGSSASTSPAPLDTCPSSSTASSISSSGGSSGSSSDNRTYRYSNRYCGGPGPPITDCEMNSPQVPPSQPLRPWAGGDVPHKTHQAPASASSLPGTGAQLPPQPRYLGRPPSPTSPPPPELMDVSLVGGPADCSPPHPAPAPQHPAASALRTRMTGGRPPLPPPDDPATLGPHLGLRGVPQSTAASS
Sequence of Phosphatidylinositol 4,5-bisphosphate 3-kinase catalytic subunit gamma isoform (P48736 whole entry, looked up, the tested form may be a part, canonical isoform): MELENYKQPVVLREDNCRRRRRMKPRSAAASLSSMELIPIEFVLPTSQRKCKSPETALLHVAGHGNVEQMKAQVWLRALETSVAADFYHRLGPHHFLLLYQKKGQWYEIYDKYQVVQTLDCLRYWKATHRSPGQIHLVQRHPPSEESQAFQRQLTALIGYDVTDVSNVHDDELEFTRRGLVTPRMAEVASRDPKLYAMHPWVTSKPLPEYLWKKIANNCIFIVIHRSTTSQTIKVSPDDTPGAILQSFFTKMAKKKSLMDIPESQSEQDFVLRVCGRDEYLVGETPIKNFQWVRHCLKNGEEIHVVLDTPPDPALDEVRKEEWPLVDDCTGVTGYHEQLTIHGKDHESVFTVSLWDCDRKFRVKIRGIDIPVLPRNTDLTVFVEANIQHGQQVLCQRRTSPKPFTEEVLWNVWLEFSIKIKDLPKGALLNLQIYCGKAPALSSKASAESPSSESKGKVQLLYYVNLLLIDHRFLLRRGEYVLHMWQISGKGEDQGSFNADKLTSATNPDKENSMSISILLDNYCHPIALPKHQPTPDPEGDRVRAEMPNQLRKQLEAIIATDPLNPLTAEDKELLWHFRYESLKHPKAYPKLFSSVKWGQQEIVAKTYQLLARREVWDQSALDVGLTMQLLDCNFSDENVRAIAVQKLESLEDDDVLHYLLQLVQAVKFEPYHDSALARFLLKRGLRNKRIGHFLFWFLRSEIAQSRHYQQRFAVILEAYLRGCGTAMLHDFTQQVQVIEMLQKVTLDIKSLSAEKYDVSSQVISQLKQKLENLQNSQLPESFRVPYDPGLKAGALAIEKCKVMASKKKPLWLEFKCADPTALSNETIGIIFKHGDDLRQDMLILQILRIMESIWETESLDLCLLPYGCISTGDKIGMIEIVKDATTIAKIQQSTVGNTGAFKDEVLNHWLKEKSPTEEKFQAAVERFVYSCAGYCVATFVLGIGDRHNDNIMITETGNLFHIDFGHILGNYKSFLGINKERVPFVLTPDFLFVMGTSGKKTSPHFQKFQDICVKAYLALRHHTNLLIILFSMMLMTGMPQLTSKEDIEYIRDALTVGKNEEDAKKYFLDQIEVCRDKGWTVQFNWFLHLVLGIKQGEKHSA

Row | Structure (SMILES) | inhibition (Mus musculus [1]) | Activity [2] | inhibition (Mus musculus [3]) | inhibition (Homo sapiens [4]) | Activity [5] | inhibition (Mus musculus [6]) | inhibition in vivo at 30 mg/kg (HGC-27) | Activity [7] | Drug metabolism [8] | Ratio IC50 (Homo sapiens [9]) | inhibition [10]
1 | COc1ncc(-c2cc(OCCCCCCC(=O)NO)c3ncnc(C)c3c2)cc1F | Dose-dependent effect | 29% | Dose-dependent effect | Active | 20% | Dose-dependent effect | 62.6% | 1.4% | Metabolite_Detected | – | –
2 | COc1ccc(-c2cc(OCCN(C)c3ncc(C(=O)NO)cn3)c3ncnc(C)c3c2)cn1 | – | – | – | – | – | – | – | – | – | > 5 | Dose-dependent effect
